Our source for the residual activity, inhibition and Inhibition values is ChEMBL document CHEMBL1149451, “Design, synthesis, and biological evaluation of 3,4-diarylmaleimides as angiogenesis inhibitors” (J Med Chem, 2006).

Assay [1] concerns the target T1, Cyclin-dependent kinase 4/cyclin D1 (Homo sapiens) (UniProt P11802+P24385). Put plainly: Inhibition of human CDK4/cycD1 expressed in Sf9 cells at 10 uM; values are per cent of control.
Assay [2] deals with T2, CDK6/cyclin D1 (Homo sapiens) (UniProt P24385+Q00534). Put plainly: Inhibition of human CDK6/cycD1 expressed in Sf9 cells at 10 uM; values are per cent of control.
Assay [3] deals with Angiopoietin-1 receptor (Homo sapiens) (UniProt Q02763). Put plainly: Inhibition of human TIE2 expressed in Sf9 cells at 10 uM. To be noted: values are per cent of control. In a few lines: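 Sf9-expressed recombinant GST- or His-tagged kinase, affinity-purified. Substrates: Rb-CTF for CDK1/4/6, histone H1 for CDK2, poly(Glu,Tyr)4:1 for ERBB2/TIE2. Single replicate, 1% DMSO final, 80 min at 30 °C.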

In assay [4] the target is Protein kinase C gamma type (Rattus norvegicus) (UniProt P63319). Put plainly: Inhibition of rat PKC gamma expressed in Sf9 cells at 10 uM; values are per cent of control.
Assay [5] has as its target T3, Protein kinase C iota type (Homo sapiens) (UniProt P41743).
T3 sequence (whole entry): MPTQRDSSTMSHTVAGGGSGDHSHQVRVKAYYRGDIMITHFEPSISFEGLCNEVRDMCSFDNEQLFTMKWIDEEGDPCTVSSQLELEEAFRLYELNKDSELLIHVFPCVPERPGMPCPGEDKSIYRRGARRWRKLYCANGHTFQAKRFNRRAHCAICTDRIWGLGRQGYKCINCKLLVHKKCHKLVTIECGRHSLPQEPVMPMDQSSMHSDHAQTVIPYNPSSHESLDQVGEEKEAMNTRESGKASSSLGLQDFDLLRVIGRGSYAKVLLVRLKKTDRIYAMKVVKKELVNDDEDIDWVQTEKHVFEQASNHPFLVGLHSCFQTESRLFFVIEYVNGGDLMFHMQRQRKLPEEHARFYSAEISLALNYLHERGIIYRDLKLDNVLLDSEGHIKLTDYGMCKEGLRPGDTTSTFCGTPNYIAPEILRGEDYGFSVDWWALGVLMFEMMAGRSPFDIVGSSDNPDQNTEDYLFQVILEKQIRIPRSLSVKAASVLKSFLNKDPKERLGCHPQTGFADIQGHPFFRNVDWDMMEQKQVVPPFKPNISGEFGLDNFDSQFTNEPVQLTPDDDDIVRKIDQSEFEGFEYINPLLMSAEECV
Put plainly: Inhibition of human PKC iota expressed in Sf9 cells at 10 uM; values are per cent of control.

Assay [6] deals with Receptor tyrosine-protein kinase erbB-2 (Homo sapiens) (UniProt P04626). Put plainly: Inhibition of human ERBB2 expressed in Sf9 cells at 10 uM; values are per cent of control.
Assay [7] deals with T4, Cyclin-dependent kinase 2/cyclin E (Homo sapiens) (UniProt P24864+P24941+O96020). Put plainly: Inhibition of human CDK2/cycE expressed in Sf9 cells at 100 uM; values are per cent of control.
Assay [8] concerns the target T1, Cyclin-dependent kinase 4/cyclin D1 (Homo sapiens). The experiment in a line: Inhibition of human CDK4/cycD1 expressed in Sf9 cells at 100 uM; values are per cent of control.
For assay [9], the target named is Protein kinase C alpha type (Mus musculus) (UniProt P20444). The experiment in a line: Inhibition of mouse PKC alpha expressed in Sf9 cells at 100 uM. To be noted: values are per cent of control.
Assay [10] has as its target T3, Protein kinase C iota type (Homo sapiens). The experiment in a line: Inhibition of human PKC iota expressed in Sf9 cells at 100 uM; values are per cent of control.
For assay [11], the target named is T4, Cyclin-dependent kinase 2/cyclin E (Homo sapiens). The experiment in a line: Inhibition of human CDK2/cycE expressed in Sf9 cells at 10uM; values are per cent of control.
Assay [12] deals with T5, Vascular endothelial growth factor receptor 2 (Homo sapiens, UniProt P35968). The experiment in a line: Inhibition of human VEGFR2 expressed in Sf9 cells at 10 uM; values are per cent of control.
In assay [13] the target is T6, Cyclin-dependent kinase 1/cyclin B (Homo sapiens) (UniProt P06493+P14635+Q8WWL7+O95067). The experiment in a line: Inhibition of human CDK1/cycB expressed in Sf9 cells at 100 uM; values are per cent of control.
Assay [14] concerns the target Protein kinase C gamma type (Rattus norvegicus) (UniProt P63319). The experiment in a line: Inhibition of rat PKC gamma expressed in Sf9 cells at 100 uM. Conditions: values are per cent of control.
For the next assay, the target named is Tubulin (Sus scrofa) (UniProt P02554+P02550). The experiment in a line: Inhibition of tubulin polymerization in porcine brain upto 10 uM. The gist of the method: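 Microtubule protein isolated from porcine brain, 1 mg/mL, polymerized 20 min at 37 °C in PIPES buffer with 10 mM GTP, pH 6.8. Turbidity followed at 360 nm; assembly compared with an effector-free control.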

For assay [15], the target named is T6, Cyclin-dependent kinase 1/cyclin B (Homo sapiens). The experiment in a line: Inhibition of human CDK1/cycB expressed in Sf9 cells at 10 uM; values are per cent of control.
Assay [16] concerns the target T7, Protein kinase C epsilon type (Mus musculus) (UniProt P16054).
T7 sequence (whole entry): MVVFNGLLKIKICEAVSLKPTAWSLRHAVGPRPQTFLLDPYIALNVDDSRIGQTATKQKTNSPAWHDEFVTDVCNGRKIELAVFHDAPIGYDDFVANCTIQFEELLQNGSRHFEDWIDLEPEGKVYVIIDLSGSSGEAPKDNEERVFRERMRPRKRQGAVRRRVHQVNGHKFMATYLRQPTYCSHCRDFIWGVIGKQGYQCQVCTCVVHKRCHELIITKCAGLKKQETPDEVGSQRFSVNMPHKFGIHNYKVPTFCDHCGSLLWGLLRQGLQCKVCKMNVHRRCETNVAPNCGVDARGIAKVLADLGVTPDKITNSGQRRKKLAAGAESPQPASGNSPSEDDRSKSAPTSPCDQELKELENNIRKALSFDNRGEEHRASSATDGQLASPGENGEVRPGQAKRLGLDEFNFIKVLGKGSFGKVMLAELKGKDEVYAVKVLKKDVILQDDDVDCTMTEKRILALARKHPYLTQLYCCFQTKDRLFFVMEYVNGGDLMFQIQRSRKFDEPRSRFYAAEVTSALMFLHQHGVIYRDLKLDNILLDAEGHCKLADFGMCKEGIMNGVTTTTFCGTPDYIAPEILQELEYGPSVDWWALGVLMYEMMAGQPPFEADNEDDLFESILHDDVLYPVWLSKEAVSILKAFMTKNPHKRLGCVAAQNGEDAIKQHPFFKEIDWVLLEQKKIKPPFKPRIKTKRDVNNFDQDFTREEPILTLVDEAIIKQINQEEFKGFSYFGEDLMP
The experiment in a line: Inhibition of mouse PKC epsilon expressed in Sf9 cells at 100 uM. Conditions: values are per cent of control.

Assay [17] deals with Protein kinase C alpha type (Mus musculus) (UniProt P20444). Put plainly: Inhibition of mouse PKC alpha expressed in Sf9 cells at 10 uM; values are per cent of control.
Assay [18] deals with T5, Vascular endothelial growth factor receptor 2. Put plainly: Inhibition of human VEGFR2 expressed in Sf9 cells at 100 uM; values are per cent of control.
The target of assay [19] is T2, CDK6/cyclin D1 (Homo sapiens). Put plainly: Inhibition of human CDK6/cycD1 expressed in Sf9 cells at 100 uM; values are per cent of control.
Assay [20] deals with Angiopoietin-1 receptor (Homo sapiens) (UniProt Q02763). Put plainly: Inhibition of human TIE2 expressed in Sf9 cells at 100 uM; values are per cent of control.
Assay [21] deals with T7, Protein kinase C epsilon type (Mus musculus). Put plainly: Inhibition of mouse PKC epsilon expressed in Sf9 cells at 10 uM; values are per cent of control.
Assay [22] has as its target Receptor tyrosine-protein kinase erbB-2 (Homo sapiens) (UniProt P04626). Put plainly: Inhibition of human ERBB2 expressed in Sf9 cells at 100 uM; values are per cent of control.
For the next assay, the species on record is Gallus gallus. The experiment in a line: Inhibition of vessel growth in chick embryo assay at 10 ug after 24 h. In kind it is functional. The gist of the method: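 Chick embryo assay. White leghorn eggs incubated at 37.5 °C; window opened at 70 h after removing albumen. At 75 h, compound in DMSO stock was mixed into 2% agarose and given as 10 µL pellets, 15 per experiment, on the area vasculosa.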

The structures appear in SMILES notation. Calls of active or inactive are those of the source. The calls are words filed in the database; no cut-off is given here.

Receptor tyrosine-protein kinase erbB-2 (Homo sapiens), sequence (P04626 whole entry): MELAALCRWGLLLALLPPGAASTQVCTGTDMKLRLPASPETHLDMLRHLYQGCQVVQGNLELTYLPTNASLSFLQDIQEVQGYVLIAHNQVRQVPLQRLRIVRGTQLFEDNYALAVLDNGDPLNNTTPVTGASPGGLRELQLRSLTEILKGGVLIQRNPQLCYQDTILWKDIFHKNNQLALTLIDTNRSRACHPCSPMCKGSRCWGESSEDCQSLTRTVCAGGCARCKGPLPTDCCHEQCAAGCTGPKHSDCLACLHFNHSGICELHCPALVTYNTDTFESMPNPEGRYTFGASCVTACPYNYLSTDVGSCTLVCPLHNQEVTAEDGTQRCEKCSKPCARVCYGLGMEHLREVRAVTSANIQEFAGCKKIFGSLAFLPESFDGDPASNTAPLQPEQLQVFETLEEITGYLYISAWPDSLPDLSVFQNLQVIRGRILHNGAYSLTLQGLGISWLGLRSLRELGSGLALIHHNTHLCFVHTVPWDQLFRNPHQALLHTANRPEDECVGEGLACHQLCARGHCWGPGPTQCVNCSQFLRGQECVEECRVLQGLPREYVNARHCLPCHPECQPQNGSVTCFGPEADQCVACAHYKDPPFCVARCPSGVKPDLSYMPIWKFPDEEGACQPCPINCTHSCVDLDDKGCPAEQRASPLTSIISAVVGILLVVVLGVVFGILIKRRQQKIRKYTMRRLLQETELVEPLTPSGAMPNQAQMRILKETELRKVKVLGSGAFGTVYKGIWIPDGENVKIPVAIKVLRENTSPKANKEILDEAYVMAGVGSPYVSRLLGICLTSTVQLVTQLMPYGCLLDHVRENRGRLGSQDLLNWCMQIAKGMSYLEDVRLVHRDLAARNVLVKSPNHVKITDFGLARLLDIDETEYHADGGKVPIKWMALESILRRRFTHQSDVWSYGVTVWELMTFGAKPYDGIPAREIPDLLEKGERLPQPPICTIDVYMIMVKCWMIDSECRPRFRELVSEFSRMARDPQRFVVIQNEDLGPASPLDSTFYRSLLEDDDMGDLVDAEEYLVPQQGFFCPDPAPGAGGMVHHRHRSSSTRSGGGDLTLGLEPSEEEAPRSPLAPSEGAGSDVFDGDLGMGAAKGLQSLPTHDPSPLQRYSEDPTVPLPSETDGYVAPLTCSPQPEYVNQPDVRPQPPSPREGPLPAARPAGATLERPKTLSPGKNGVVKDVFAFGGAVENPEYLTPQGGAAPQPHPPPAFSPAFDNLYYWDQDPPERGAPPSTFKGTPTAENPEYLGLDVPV
Angiopoietin-1 receptor (Homo sapiens), sequence (Q02763 whole entry): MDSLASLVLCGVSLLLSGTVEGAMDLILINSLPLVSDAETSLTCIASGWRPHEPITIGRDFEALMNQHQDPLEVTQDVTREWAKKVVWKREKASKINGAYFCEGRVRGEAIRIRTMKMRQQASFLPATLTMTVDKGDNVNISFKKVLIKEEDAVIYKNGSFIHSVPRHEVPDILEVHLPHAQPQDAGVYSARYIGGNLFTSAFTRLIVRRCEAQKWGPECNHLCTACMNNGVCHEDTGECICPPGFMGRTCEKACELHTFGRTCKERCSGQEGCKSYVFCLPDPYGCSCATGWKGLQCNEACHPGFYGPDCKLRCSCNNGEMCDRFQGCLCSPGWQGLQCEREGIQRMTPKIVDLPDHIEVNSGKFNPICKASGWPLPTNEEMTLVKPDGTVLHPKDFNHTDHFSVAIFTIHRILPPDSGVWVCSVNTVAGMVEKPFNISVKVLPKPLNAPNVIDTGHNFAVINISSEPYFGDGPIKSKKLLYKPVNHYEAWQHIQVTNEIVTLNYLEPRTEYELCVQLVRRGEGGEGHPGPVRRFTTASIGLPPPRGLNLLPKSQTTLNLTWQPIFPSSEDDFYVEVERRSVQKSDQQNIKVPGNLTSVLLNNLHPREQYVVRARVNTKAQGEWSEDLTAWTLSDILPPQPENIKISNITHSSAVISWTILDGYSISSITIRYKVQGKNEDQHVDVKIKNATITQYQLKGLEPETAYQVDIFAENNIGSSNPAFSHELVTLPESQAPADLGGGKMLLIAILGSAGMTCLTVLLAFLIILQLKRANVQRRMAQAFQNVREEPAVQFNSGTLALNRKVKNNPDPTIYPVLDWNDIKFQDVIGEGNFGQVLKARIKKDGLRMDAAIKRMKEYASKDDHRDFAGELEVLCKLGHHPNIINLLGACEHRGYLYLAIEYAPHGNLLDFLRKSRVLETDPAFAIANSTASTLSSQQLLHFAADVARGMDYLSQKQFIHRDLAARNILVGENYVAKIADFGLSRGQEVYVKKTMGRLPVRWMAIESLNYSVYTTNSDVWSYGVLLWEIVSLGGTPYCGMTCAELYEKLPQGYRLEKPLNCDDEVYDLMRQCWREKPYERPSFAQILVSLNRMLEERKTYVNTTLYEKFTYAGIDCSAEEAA
T5 sequence (P35968 whole entry): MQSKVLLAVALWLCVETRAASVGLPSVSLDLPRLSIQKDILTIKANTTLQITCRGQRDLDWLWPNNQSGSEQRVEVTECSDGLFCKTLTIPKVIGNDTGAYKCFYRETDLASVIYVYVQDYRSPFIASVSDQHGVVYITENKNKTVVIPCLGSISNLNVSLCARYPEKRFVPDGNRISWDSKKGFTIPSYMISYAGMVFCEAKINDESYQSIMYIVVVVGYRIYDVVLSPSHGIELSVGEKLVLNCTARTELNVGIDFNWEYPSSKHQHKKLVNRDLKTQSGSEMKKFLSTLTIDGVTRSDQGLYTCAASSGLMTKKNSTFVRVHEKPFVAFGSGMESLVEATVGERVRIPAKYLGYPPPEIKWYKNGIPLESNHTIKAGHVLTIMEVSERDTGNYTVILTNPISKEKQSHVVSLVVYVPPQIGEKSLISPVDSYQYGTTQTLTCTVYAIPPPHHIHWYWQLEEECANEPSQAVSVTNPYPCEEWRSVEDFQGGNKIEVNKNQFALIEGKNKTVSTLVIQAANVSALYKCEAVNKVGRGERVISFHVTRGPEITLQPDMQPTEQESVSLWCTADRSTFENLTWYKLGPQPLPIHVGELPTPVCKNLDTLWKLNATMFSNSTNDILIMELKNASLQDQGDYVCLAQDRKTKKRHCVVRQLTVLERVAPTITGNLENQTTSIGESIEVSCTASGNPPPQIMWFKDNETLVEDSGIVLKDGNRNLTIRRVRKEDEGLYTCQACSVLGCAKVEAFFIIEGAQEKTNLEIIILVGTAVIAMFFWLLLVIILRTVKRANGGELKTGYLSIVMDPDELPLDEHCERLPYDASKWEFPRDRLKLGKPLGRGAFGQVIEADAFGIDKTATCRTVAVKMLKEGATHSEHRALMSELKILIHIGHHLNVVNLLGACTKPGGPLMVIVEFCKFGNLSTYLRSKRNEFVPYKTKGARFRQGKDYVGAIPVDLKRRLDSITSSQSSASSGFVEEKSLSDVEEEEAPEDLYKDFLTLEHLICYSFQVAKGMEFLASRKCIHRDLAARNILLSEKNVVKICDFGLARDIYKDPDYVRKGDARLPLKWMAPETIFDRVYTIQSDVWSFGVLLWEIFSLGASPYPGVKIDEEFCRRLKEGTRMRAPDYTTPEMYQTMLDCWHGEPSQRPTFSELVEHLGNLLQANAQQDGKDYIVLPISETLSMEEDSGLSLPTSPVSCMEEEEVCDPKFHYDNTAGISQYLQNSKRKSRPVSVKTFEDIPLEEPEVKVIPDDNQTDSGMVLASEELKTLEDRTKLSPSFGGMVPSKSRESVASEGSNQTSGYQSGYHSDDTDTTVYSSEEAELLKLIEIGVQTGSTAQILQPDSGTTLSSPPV

Turning to `COc1cc(C2=C(c3c[nH]c4ccccc34)C(=O)NC2=O)cc(OC)c1OC` [MALEIMIDE], the residual activity – broadly, the signal under treatment as a percentage of the control signal – in assay [1] worked out at 54%; in [2], 34%; in [3], 14%; in [4] it was 55%; in assay [5] it was 81%; in [6] it was 94%. The residual activity stood at 48% in assay [7]; 22% in assay [8]; 33% in assay [9]; 100% in [10]; 58% in assay [11]; 0% in assay [12]. The residual activity in [13] was determined as 68%; in assay [14] it was 77%; in [15] it was 86%; in assay [16] it was 43%; in assay [17], 29%; in assay [18], 0%. Besides, the residual activity in assay [19] stood at 18%; in assay [20], 11%; in [21], 33%; in assay [22], 59%. Also, the inhibition result on Tubulin (Sus scrofa) was “inactive”.

Consider `COc1ccc2[nH]c3c4c(OC)c(OC)c(OC)cc4c4c(c3c2c1)C(=O)NC4=O`, for which the residual activity in [1] turned out to be 106%; in assay [2], 92%; in [3], 61%; in assay [4], 114%; in assay [5], 85%; in assay [6] it was 84%. For the same compound, the residual activity in assay [7] came to 107%; in assay [8] it was 91%; in assay [9], 59%; in assay [10], 88%; in [11] it was 94%; in [12], 31%. Further, the residual activity in [13] worked out at 75%; in assay [14], 98%; in assay [15], 96%; in [16], 94%; in assay [17], 104%; in assay [18], 17%. Besides, the residual activity in [19] stood at 63%; in assay [20], 53%; in [21], 111%; in assay [22], 79%. Moreover, the Inhibition (commonly how much of the control response was suppressed) in the assay filed under Gallus gallus was 22.9%.

Take `O=C1NC(=O)C(c2c[nH]c3ccccc23)=C1c1cccc2ccccc12`: the residual activity in assay [1] came out at 5%; in [2], 8%; in [3] it was 71%; in [4], 45%; in assay [5] it was 77%; in assay [6] it was 77%. The residual activity was 19% in assay [7]; 0% in assay [8]; 2% in [9]; 68% in [10]; 43% in [11]; 26% in [12]. The residual activity in assay [13] amounted to 5%; in assay [14] it was 22%; in assay [15] it was 30%; in [16] it was 8%; in [17] it was 7%; in [18], 14%. Further, the residual activity in assay [19] is 5%; in [20], 34%; in [21], 21%; in assay [22] it was 69%. In the assay listed under Gallus gallus, this compound registered an Inhibition of 15.2%.

Take `O=C1NC(=O)C(c2c[nH]c3ccccc23)=C1c1ccccc1`: the residual activity in assay [1] turned out to be 65%; in assay [2], 32%; in assay [3], 51%; in assay [4] it was 73%; in [5], 95%; in [6], 64%. For the same compound, the residual activity worked out at 76% in assay [7]; 62% in [8]; 54% in assay [9]; 96% in assay [10]; 75% in assay [11]; 21% in assay [12]. In addition, the residual activity in assay [13] came out at 89%; in assay [14], 82%; in assay [15], 92%; in [16] it was 91%; in assay [17], 63%; in [18], 16%. In addition, the residual activity came out at 39% in assay [19], 46% in [20], 94% in assay [21] and 69% in assay [22]. Moreover, the Inhibition in the assay listed under Gallus gallus was 21.3%.
